Measurements as given in ChEMBL document CHEMBL1125540, “Antiviral and antitumor structure-activity relationship studies on tetracyclic eudistomines” (1992).
In brackets after ≈: the same amount, converted by molar mass.

How the values were obtained:
Type in all cases: functional
[1] = Evaluation for antiviral activity against vesicular stomatitis virus in primary rabbit kidney cell cultures(PRK) (Concentration required to reduce virus-induced cytopathogenicity by 50%); conditions: Oryctolagus cuniculus
[2] = Evaluation for antiviral activity against herpes simplex virus-2(Lyons) in primary rabbit kidney cell cultures(PRK) (Concentration required to reduce virus-induced cytopathogenicity by 50%); conditions: Oryctolagus cuniculus
[3] = Evaluation for antiviral activity against herpes simplex virus-2(196) in primary rabbit kidney cell cultures(PRK) (Concentration required to reduce virus-induced cytopathogenicity by 50%); conditions: Oryctolagus cuniculus
MOLT-4F = assay: Inhibitory effect on the proliferation of human T-lymphoblast cells (Molt-4F); conditions: read-out: ID50 (the source's name)
Procedure, shortened: (§1)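 Proliferation assay in murine leukemia L1210, human T-lymphoblast Molt-4F and human T-lymphocyte MT-4 cells. ID50 is the dose inhibiting tumor cell proliferation by 50%, expressed in μg/mL.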

Vero [4] = assay: Evaluation for antiviral activity against Sindbis virus in Vero cell cultures (Concentration required to reduce virus-induced cytopathogenicity by 50%); conditions: Chlorocebus sabaeus
Procedure, shortened: (§2)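 Vero cultures were infected with parainfluenza-3, reovirus-1, Sindbis, Coxsackie B4 or Semliki forest virus. Values are concentrations giving 50% reduction of virus-induced cytopathogenicity, or a microscopically detectable alteration of normal cell morphology for cytotoxicity. Each is the average of two separate experiments.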

HeLa [5] = assay: Evaluation for antiviral activity against Coxsackie virus B4 in HeLa cell cultures (Concentration required to reduce virus-induced cytopathogenicity by 50%); conditions: Homo sapiens
Procedure, shortened: (§3)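 HeLa cultures were infected with respiratory syncytial, vesicular stomatitis, Coxsackie B4 or polio-1 virus. The antiviral end-point is 50% reduction of virus-induced cytopathogenicity. Cytotoxicity is the minimum concentration producing microscopically detectable alteration of normal cell morphology.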

[6] = Evaluation for antiviral activity against herpes simplex virus-2(G) in primary rabbit kidney cell cultures(PRK) (Concentration required to reduce virus-induced cytopathogenicity by 50%); conditions: Oryctolagus cuniculus
Vero [7] = assay: Evaluation in Vero cell cultures for cytotoxicity that is to cause microscopically detectable alteration of normal cell morphology; conditions: Chlorocebus sabaeus; procedure, shortened: as §2
HeLa [8] = assay: Evaluation for antiviral activity against vesicular stomatitis virus in HeLa cell cultures (Concentration required to reduce virus-induced cytopathogenicity by 50%); conditions: Homo sapiens; procedure, shortened: as §3
MDCK = assay: Compound was evaluated in MDCK cell cultures for cytotoxicity that is to cause microscopically detectable alteration of normal cell morphology; conditions: Canis lupus familiaris
Procedure, shortened: (§4)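 Influenza A and B virus replication in MDCK cultures. Antiviral value is the concentration giving 50% reduction of virus-induced cytopathogenicity. Cytotoxicity is the concentration causing a microscopically detectable change in normal cell morphology.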

[9] = Evaluation for antiviral activity against vaccinia virus in primary rabbit kidney cell cultures(PRK) (Concentration required to reduce virus-induced cytopathogenicity by 50%); conditions: Oryctolagus cuniculus
[10] = Evaluation for antiviral activity against herpes simplex virus-1(F) in primary rabbit kidney cell cultures(PRK) (Concentration required to reduce virus-induced cytopathogenicity by 50%); conditions: Oryctolagus cuniculus
MT4 = assay: Inhibitory effect on the proliferation of human T-lymphocyte (MT-4); conditions: read-out: ID50 (the source's name); procedure, shortened: as §1
[11] = Evaluation in PRK cell cultures for cytotoxicity that is to cause microscopically detectable alteration of normal cell morphology; conditions: Oryctolagus cuniculus
HeLa [12] = assay: Evaluation for antiviral activity against polio virus-1 in HeLa cell cultures (Concentration required to reduce virus-induced cytopathogenicity by 50%); conditions: Homo sapiens; procedure, shortened: as §3
L1210 = assay: Inhibitory effect on the proliferation of murine leukemia cells (L1210); conditions: Mus musculus, read-out: ID50 (the source's name); procedure, shortened: as §1
[13] = Evaluation for antiviral activity against herpes simplex virus-1(TK-) (B2006) in primary rabbit kidney cell cultures(PRK) (Concentration required to reduce virus-induced cytopathogenicity by 50%); conditions: Oryctolagus cuniculus
Influenza B virus = assay: Concentration required to reduce influenza virus B (singapore) induced cytopathogenicity by 50%; procedure, shortened: as §4
Vero [14] = assay: Evaluation for antiviral activity against parainfluenza-3 virus in Vero cell cultures (Concentration required to reduce virus-induced cytopathogenicity by 50%); conditions: Chlorocebus sabaeus; procedure, shortened: as §2
HeLa [15] = assay: Compound was evaluated for antiviral activity against respiratory syncitial virus (long) in HeLa cell cultures (Concentration required to reduce virus-induced cytopathogenicity by 50%); conditions: Homo sapiens; procedure, shortened: as §3
Influenza A virus = assay: Concentration required to reduce influenza virus A (ishikawa) induced cytopathogenicity by 50%; procedure, shortened: as §4
Vero [16] = assay: Evaluation for antiviral activity against reo virus-1 in Vero cell cultures (Concentration required to reduce virus-induced cytopathogenicity by 50%); conditions: Chlorocebus sabaeus; procedure, shortened: as §2
[17] = Evaluated for antiviral activity against herpes simplex virus-1(KOS) in primary rabbit kidney cell cultures(PRK) (Concentration required to reduce virus-induced cytopathogenicity by 50%); conditions: Oryctolagus cuniculus
Vero [18] = assay: Evaluation for antiviral activity against Coxsackie virus B4 in Vero cell cultures (Concentration required to reduce virus-induced cytopathogenicity by 50%); conditions: Chlorocebus sabaeus; procedure, shortened: as §2
Vero [19] = assay: Evaluation for antiviral activity against forest virus in Vero cell cultures (Concentration required to reduce virus-induced cytopathogenicity by 50%); conditions: Chlorocebus sabaeus; procedure, shortened: as §2
HeLa [20] = assay: Evaluation in HeLa cell cultures for cytotoxicity that is to cause microscopically detectable alteration of normal cell morphology; conditions: Homo sapiens; procedure, shortened: as §3
[21] = Evaluation for antiviral activity against herpes simplex virus-1 (McIntyre) in primary rabbit kidney cell cultures(PRK) (Concentration required to reduce virus-induced cytopathogenicity by 50%); conditions: Oryctolagus cuniculus

Structure (SMILES) | MIC [1] [µg/mL] | MIC [2] [µg/mL] | MIC [3] [µg/mL] | IC50 (MOLT-4F) [µg/mL] | MIC (Vero [4]) [µg/mL] | MIC (HeLa [5]) [µg/mL] | MIC [6] [µg/mL] | MCC (Vero [7]) [µg/mL] | MIC (HeLa [8]) [µg/mL] | MCC (MDCK) [µg/mL] | MIC [9] [µg/mL] | MIC [10] [µg/mL] | IC50 (MT4) [µg/mL] | MCC [11] [µg/mL] | MIC (HeLa [12]) [µg/mL] | IC50 (L1210) [µg/mL] | MIC [13] [µg/mL] | MIC (Influenza B virus) [µg/mL] | MIC (Vero [14]) [µg/mL] | MIC (HeLa [15]) [µg/mL] | further results
N[C@H]1CSCON2CCc3c([nH]c4ccccc34)[C@H]12 | > 4 | 2 (≈ 7.26 µM) | 2 (≈ 7.26 µM) | 0.6 (≈ 2.18 µM) | > 4 | > 1 | > 4 | > 10 | > 1 | 8 | > 4 | 2 (≈ 7.26 µM) | 0.77 (≈ 2.8 µM) | 10 | > 1 | 1.4 (≈ 5.08 µM) | > 4 | > 1.6 | > 4 | > 1.6 | MIC (Influenza A virus): > 1.6 µg/mL; MIC (Vero [16]): > 4 µg/mL; MIC [17]: > 4 µg/mL; MIC (Vero [18]): > 4 µg/mL; MIC (Vero [19]): > 4 µg/mL; MCC (HeLa [20]): > 4 µg/mL; MIC [21]: > 4 µg/mL
N[C@@H]1CSCON2CCc3c([nH]c4ccccc34)[C@H]12 | 0.2 (≈ 0.726 µM) | 0.07 (≈ 0.254 µM) | 0.2 (≈ 0.726 µM) | 0.12 (≈ 0.436 µM) | 0.2 (≈ 0.726 µM) | 0.7 (≈ 2.54 µM) | 0.2 (≈ 0.726 µM) | > 4 | 0.2 (≈ 0.726 µM) | 8 | 0.1 (≈ 0.363 µM) | 0.07 (≈ 0.254 µM) | 0.075 (≈ 0.272 µM) | > 10 | 0.7 (≈ 2.54 µM) | 0.11 (≈ 0.399 µM) | 0.7 (≈ 2.54 µM) | 0.8 (≈ 2.91 µM) | 0.2 (≈ 0.726 µM) | 0.8 (≈ 2.91 µM) | MIC (Influenza A virus): 0.8 µg/mL (≈ 2.91 µM); MIC (Vero [16]): 0.4 µg/mL (≈ 1.45 µM); MIC [17]: 0.7 µg/mL (≈ 2.54 µM); MIC (Vero [18]): 0.4 µg/mL (≈ 1.45 µM); MIC (Vero [19]): 0.2 µg/mL (≈ 0.726 µM); MCC (HeLa [20]): > 4 µg/mL; MIC [21]: 0.2 µg/mL (≈ 0.726 µM)
